Source: ChEMBL document CHEMBL1128383, “Potent, orally active, competitive N-methyl-D-aspartate (NMDA) receptor antagonists are substrates for a neutral amino acid uptake system in Chinese hamster ovary cells” (J Med Chem, 1995)
One block for each compound: values may come before it.

How the values were obtained:
[1] = biological target: Glutamate NMDA receptor; assay: Inhibition of NMDA receptor binding affinity in rat brain synaptosomal membrane using [3H]glutamate as radioligand; format: cell membranes
Method in brief: (§1)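 Displacement of radioligand ([3H]glutamate, [3H]glycine or [3H]CGP 39653) from rat cortex synaptosomal membranes. IC50 values are means of at least two experiments, each run in triplicate.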

[2] = biological target: Glutamate NMDA receptor; assay: (§2) Inhibition of receptor binding affinity in rat brain synaptosomal membrane was determined by [3H]-CGP- 39653 as radioligand; format: cell membranes; method in brief: as §1
[3] = system: Mus musculus; assay: Maximal electroshock (MES) results in mice by iv administration of 10 mg/kg expressed as number of animals protected by total 5 animals tested after 1 hr was reported; format: functional
Method in brief: (§3)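 Adult male CF-1 mice (18–24 g) dosed iv, mg/kg. At 15 min, 1 h and 2 h after dosing, a 60 Hz sinusoidal current (50 mA base to peak, 0.2 s) is applied through corneal electrodes smeared with electrolyte jelly. Protection means no tonic hindlimb extension. Ataxia is scored by inverted screen. Data are expressed as animals affected per animals tested, 5 per group.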

[4] = system: Mus musculus; assay: Maximal electroshock (MES) results in mice by iv administration of 10 mg/kg expressed as number of animals protected by total 5 animals tested after 15 min was reported; format: functional; method in brief: as §3
[5] = system: Mus musculus; assay: Maximal electroshock (MES) results in mice by iv administration of 10 mg/kg expressed as number of animals ataxia by total 5 animals tested after 2 hr was reported; format: functional; method in brief: as §3
[6] = system: Mus musculus; assay: Maximal electroshock (MES) results in mice by iv administration of 10 mg/kg expressed as number of animals ataxia by total 5 animals tested after 15 min was reported; format: functional; method in brief: as §3
[7] = system: Mus musculus; assay: Maximal electroshock (MES) results in mice by iv administration of 10 mg/kg expressed as number of animals ataxia by total 5 animals tested after 1 hr was reported; format: functional; method in brief: as §3
[8] = system: Mus musculus; assay: Maximal electroshock (MES) results in mice by iv administration of 10 mg/kg expressed as number of animals protected by total 5 animals tested after 2 hr was reported; format: functional; method in brief: as §3
[9] = biological target: Glutamate NMDA receptor; assay: Inhibition of NMDA receptor binding affinity in rat brain synaptosomal membrane using [3H]glycine as radioligand; format: cell membranes; method in brief: as §1
[10] = system: Mus musculus; assay: Maximal electroshock (MES) results in mice by iv administration of 10 mg/kg expressed as number of animals ataxia by number of animals tested after 15 min was reported; format: functional; method in brief: as §3
[11] = system: Mus musculus; assay: Maximal electroshock (MES) results in mice by iv administration of 30 mg/kg expressed as number of animals ataxia by total 5 animals tested after 15 min was reported; format: functional; method in brief: as §3
[12] = system: Mus musculus; assay: Maximal electroshock (MES) results in mice by iv administration of 30 mg/kg expressed as number of animals protected by total 5 animals tested after 15 min was reported; format: functional; method in brief: as §3
[13] = system: Mus musculus; assay: Maximal electroshock (MES) results in mice by iv administration of 10 mg/kg expressed as number of animals ataxia by number of animals tested after 1 hr was reported; format: functional; method in brief: as §3
[14] = system: Mus musculus; assay: Maximal electroshock (MES) results in mice by iv administration of 10 mg/kg expressed as number of animals protected by number of animals tested after 15 min was reported; format: functional; method in brief: as §3
[15] = system: Mus musculus; assay: Maximal electroshock (MES) results in mice by iv administration of 30 mg/kg expressed as number of animals protected by total 5 animals tested after 2 hr was reported; format: functional; method in brief: as §3
[16] = system: Mus musculus; assay: Maximal electroshock (MES) results in mice by iv administration of 10 mg/kg expressed as number of animals protected by number of animals tested after 1 hr was reported; format: functional; method in brief: as §3
[17] = system: Mus musculus; assay: Maximal electroshock (MES) results in mice by iv administration of 30 mg/kg expressed as number of animals protected by total 5 animals tested after 1 hr was reported; format: functional; method in brief: as §3
[18] = system: Mus musculus; assay: Maximal electroshock (MES) results in mice by iv administration of 30 mg/kg expressed as number of animals ataxia by total 5 animals tested after 1 hr was reported; format: functional; method in brief: as §3
[19] = system: Mus musculus; assay: Maximal electroshock (MES) results in mice by iv administration of 30 mg/kg expressed as number of animals ataxia by total 5 animals tested after 2 hr was reported; format: functional; method in brief: as §3
[20] = biological target: Glutamate NMDA receptor; assay: Inhibition of receptor binding affinity in […] measured using LDH release
Method in brief: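 Neuronal cell-culture excitotoxicity assay. Cell death is induced by a 5 min application of 100 μM NMDA and read out as lactate dehydrogenase release. The value is the compound concentration needed to prevent cell death.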

[21] = system: Mus musculus; assay: Maximal electroshock (MES) results in mice by iv administration of 3 mg/kg expressed as number of animals with ataxia by total 5 animals tested after 15 min was reported; format: functional; method in brief: as §3
[22] = system: Mus musculus; assay: Maximal electroshock (MES) results in mice by iv administration of 10 mg/kg expressed as number of animals with ataxia total 5 animals tested after 2 hr was reported; format: functional; method in brief: as §3
[23] = system: Mus musculus; assay: Maximal electroshock (MES) results in mice by iv administration of 10 mg/kg expressed as number of animals with ataxia total 5 animals tested after 1 hr was reported; format: functional; method in brief: as §3
[24] = system: Mus musculus; assay: Maximal electroshock (MES) results in mice by iv administration of 3 mg/kg expressed as number of animals protected by total 5 animals tested after 2 hr was reported; format: functional; method in brief: as §3
[25] = system: Mus musculus; assay: Maximal electroshock (MES) results in mice by iv administration of 3 mg/kg expressed as number of animals protected by total 5 animals tested after 15 min was reported; format: functional; method in brief: as §3
[26] = system: Mus musculus; assay: Maximal electroshock (MES) results in mice by iv administration of 3 mg/kg expressed as number of animals with ataxia total 5 animals tested after 2 hr was reported; format: functional; method in brief: as §3
[27] = system: Mus musculus; assay: Maximal electroshock (MES) results in mice by iv administration of 3 mg/kg expressed as number of animals protected by total 5 animals tested after 1 hr was reported; format: functional; method in brief: as §3
[28] = system: Mus musculus; assay: Maximal electroshock (MES) results in mice by iv administration of 3 mg/kg expressed as number of animals with ataxia by total 5 animals tested after 1 hr was reported; format: functional; method in brief: as §3
[29] = system: Mus musculus; assay: Maximal electroshock (MES) results in mice by iv administration of 10 mg/kg expressed as number of animals with ataxia total 5 animals tested after 15 min was reported; format: functional; method in brief: as §3
[30] = biological target: T1, Glutamate NMDA receptor (Rattus norvegicus) (UniProt P35439+Q00959+Q00960+Q00961+Q62645+Q8VHN2+Q9R1M7); assay: Inhibition of NMDA receptor binding affinity in rat brain synaptosomal membrane by using [3H]glycine as radioligand; format: cell membranes; details: concentration not given here; method in brief: as §1
[31] = biological target: T1, Glutamate NMDA receptor (Rattus norvegicus); assay: as §2; format: cell membranes; details: concentration not given here; method in brief: as §1
[32] = biological target: T1, Glutamate NMDA receptor (Rattus norvegicus); assay: Inhibition of NMDA receptor binding in rat brain synaptosomal membrane using [3H]glutamate as radioligand; format: cell membranes; details: concentration not given here; method in brief: as §1

SMILES: N[C@H](Cc1cc(CP(=O)(O)O)cc(-c2ccc3ccccc3c2)c1)C(=O)O
IC50 [1]: 0.65 µM
IC50 [2]: 0.59 µM

SMILES: N[C@H](Cc1cc(CP(=O)(O)O)cc(-c2ccccc2)c1)C(=O)O
Protected [3]: 0
IC50 [1]: 13.5 µM
Protected [4]: 0
Ataxia [5]: 0
Ataxia [6]: 0
Ataxia [7]: 0
Protected [8]: 0
IC50 [2]: 5.21 µM
IC50 [9]: > 200 µM

SMILES: N[C@H](Cc1cc(CP(=O)(O)O)cc(-c2cccc3ccccc23)c1)C(=O)O
Ataxia [10]: 0
Ataxia [11]: 1
Protected [12]: 3
Ataxia [13]: 0
Protected [14]: 0
Protected [15]: 5
Protected [16]: 0
IC50 [1]: 0.32 µM
Protected [17]: 3
Ataxia [5]: 0
Protected [8]: 1
IC50 [2]: 0.25 µM
Ataxia [18]: 0
Ataxia [19]: 0

SMILES: N[C@@H](Cc1cc(-c2ccccc2)cc(CP(=O)(O)O)c1[N+](=O)[O-])C(=O)O
IC50 [1]: 2.3 µM
IC50 [2]: 1.08 µM
IC50 [9]: 11.5 µM

Continued, in another order:

IC50 [20]: 1 µM
IC50 [1]: 0.13 µM
IC50 [2]: 0.088 µM
IC50 [9]: 224 µM
SMILES: N[C@@H](Cc1cc(CP(=O)(O)O)cc(-c2ccccc2)c1)C(=O)O
Ataxia [21]: 0
Ataxia [22]: 0
Ataxia [23]: 1
Protected [24]: 1
Protected [25]: 1
Ataxia [26]: 0
Protected [27]: 0
Protected [3]: 4
Protected [4]: 5
Ataxia [28]: 0
Ataxia [29]: 0
Protected [8]: 3

inhibition [30]: 100%
inhibition [31]: 86%
inhibition [32]: 80%
SMILES: O=P(O)(O)Cc1cc(CP(=O)(O)O)cc(-c2ccccc2)c1
